# Only some compounds are listed: those with a hit (about 2.2% of all), similar ones and a draw of the others.
# MT stabilizer: microtubule stabilizers in HeLa cells. hit rate 0.83% among 200,000. AID 2205. % tubulin-high responders, % at 10 µM. HeLa tubulin immunostaining HCS, 24 h; share of cells brighter than vehicle mean+2SD;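 active = plate Z-score above 3 for both tubulin-high and condensed-nucleus cell shares, with cell loss under 80%, at 10 µM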;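 also: anti alpha tubulin signal scored within the nucleus-defined area of each cell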
# BaF3 tox: parental Ba/F3 viability inhibition as JAK2V617F counter-screen; CellTiter-Glo ATP luminescence; inhibition, % at 5.6 µM; hit rate 1.1% among 220,000;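 active = inhibition above a per-campaign cutoff, the mean inhibition of all tested compounds plus 3 SD, cut at about 27% in these data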;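 also: 0% = DMSO wells and 100% = JAK Inhibitor I control wells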
# b-catenin transl: beta-catenin nuclear translocation modulation; HeLa beta-catenin nuclear translocation, immunofluorescence imaging; nuclear translocation activity, % at 5 µM; hit rate 0.3% among 190,000; AID 1665;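 active = nuclear translocation activity above 50% at 5 µM, with a well cell count of 50 or more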;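 also: per-cell ratio of nuclear to cytoplasmic median beta-catenin stain intensity; plate controls were DMSO negative control for no effect and GSK-3 inhibitor IX positive control for full effect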
#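 assay system = human HeLa cells, endogenous beta-catenin | times = compound treatment 24 h, 37°C, 5% CO2 | detection = Anti-beta-catenin immunofluorescence on PFA-fixed, Triton-permeabilized cells, DAPI nuclei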
# Ba/F3 V617F tox: lowers viability of Ba/F3 cells expressing EpoR and JAK2V617F; inhibition, % at 5.6 µM; ATP luminescence; AID 1446; hit rate 1.1% among 220,000;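 active = inhibition above the campaign mean plus 3 SD over all tested compounds, cut at about 24% in these data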;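 also: cytokine-independent growth of Ba/F3 cells driven by EpoR plus mutant JAK2; 0% = DMSO-treated cells and 100% = JAK inhibitor I control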
# IEC-6 cytotox: kills IEC-6 intestinal cells in KLF5 counter-screen | IEC-6 cytotoxicity, luminescence viability | inhibition, % at 5 µM | hit rate 0.78% among 290,000 | AID 1825; in the data active = inhibition above about 22%;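 also: 0% = plate median of test compound wells and 100% = cytotoxic reference compound wells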
# APP 5UTR inh: APP translation inhibition. inhibition, % at 2 µM. SH-SY5Y APP 5'UTR-luciferase reporter, luminescence. hit rate 0.82% among 190,000. AID 1285;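 active = inhibition above a set limit, derived from the sample mean plus 3 SD, cut at about 45% in these data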
# BaF3 parental 2: reduces parental Ba/F3 viability, JAK2V617F counter-screen. shares compounds with Ba/F3 V617F tox. CellTiter-Glo luminescence; cells kept alive by added IL-3. inhibition, % at 5.6 µM. hit rate 31% among 580. AID 1520;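 active = cell growth inhibition above the hit limit set in the earlier mutant JAK2 cell screen, cut at about 27% in these data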;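 also: plate controls were DMSO-treated cells for no effect and JAK Inhibitor I control wells for full effect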
# JAK2V617F confrm: confirmation: loss of viability in JAK2V617F-dependent Ba/F3 cells; shares compounds with Ba/F3 V617F tox; Ba/F3 EpoR-JAK2V617F viability, CellTiter-Glo luminescence; inhibition, % at 5.6 µM; hit rate 66% among 580; AID 1521;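 active = mean inhibition above the hit cutoff derived in the earlier primary screen, cut at about 25% in these data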;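 also: 0% = DMSO-treated cells and 100% = JAK inhibitor I control wells; higher means lower luminescence from reduced cell ATP and viability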
# Starred values were filed as active, the others as inactive; . = no result shown.
SMILES,MT stabilizer,BaF3 tox,b-catenin transl,Ba/F3 V617F tox,IEC-6 cytotox,APP 5UTR inh,BaF3 parental 2,JAK2V617F confrm
COc1ccc(CCC(=O)Nc2cc(Cl)ccc2N2CCN(C)CC2)cc1,2.2,1.3,-0.6,32.6*,-1.8,-4.0,-5.0,1.7
O=C(NCC(=O)N1CCN(Cc2ccccc2)CC1)c1ccc(Br)o1,.,.,.,.,-4.3,.,.,.
CC(=O)Cc1nsc(NC(=O)c2oc(-c3ccccc3Cl)cc2C)n1,2.1,7.1,1.0,-1.9,-5.6,-4.0,.,.
CCN(CC)S(=O)(=O)c1ccc(C(=O)NCC2CCCCC2)cc1,.,.,.,.,-1.0,.,.,.
O=C(Nc1cccc([N+](=O)[O-])c1)c1cc2ccccc2cc1O,.,6.5,1.1,24.0*,-3.0,.,63.7*,75.2*
COc1cccc(/C=C/C(=O)OCC(=O)Nc2ccc(N3CCOCC3)cc2)c1OC,4.1,0.8,0.5,41.5*,2.4,-12.4,-3.8,-5.0
CCCCCCCOc1ccc(OC(=O)c2ccncc2)cc1,0.7,21.8,.,52.4*,11.8,2.7,64.8*,92.9*
CCCc1nc2n[nH]c(N)c2c2c1CCCC2,6.9,3.2,7.4,24.9*,2.8,-14.4,-0.8,38.8*
O=C(Nc1cccn(Cc2c(Cl)cccc2Cl)c1=O)C1CC1,3.7,6.6,0.8,3.1,-5.0,-9.9,.,.
Cc1cc(=O)[nH]c(N/N=C/c2ccccc2C(F)(F)F)n1,2.9,0.3,-1.7,2.9,4.8,-22.8,.,.
O=C(C[n+]1cc(-c2ccccc2)n2c1CCC2)N1c2ccccc2Sc2ccccc21,1.9,6.3,-0.5,0.0,-3.8,-0.5,.,.
Cc1ccc(S(=O)(=O)NC(c2ccccc2)C(C)C(=O)n2nc(C)cc2C)cc1 (centres undefined),1.9,14.1,.,63.9*,5.2,-4.7,13.8,14.3
COc1cccc(C2Nc3ccc4ccccc4c3C3=C2C(=O)CCC3)c1O (centres undefined),.,.,.,.,10.5,.,.,.
COc1ccc(CCNc2ccc(C(CC(N)=O)NC(=O)c3cc(OC)ccc3OC)cc2[N+](=O)[O-])cc1 (centres undefined),.,.,.,.,1.5,.,.,.
N#C/C(=C\c1ccc(O)c(O)c1)S(=O)(=O)c1ccccc1,3.9,4.4,0.6,24.2*,-1.9,23.4,-5.1,9.6
CN(C)CCCN(C(=O)CCOc1ccccc1)c1nc2c(F)cccc2s1,3.7,3.1,-2.6,25.2*,-0.8,33.5,3.6,29.8*
Cc1ccc(OCCn2cnc3c(N)ncnc32)cc1,3.0,22.1,0.0,92.6*,6.5,4.3,81.9*,27.8*
CC1CCN(S(=O)(=O)c2ccc(NC(=O)CSc3nnnn3C)cc2)CC1,2.1,-0.2,-3.9,1.8,1.7,-3.1,.,.
CC1=C(CC(=O)O)c2cc(F)ccc2/C1=C/c1ccc(S(C)=O)cc1 (centres undefined),.,.,.,.,-6.8,.,.,.
Cc1nc(C)n(CC(C)C(=O)N2CCN(S(=O)(=O)c3ccc(Cl)cc3)CC2)n1 (centres undefined),.,.,.,.,-0.6,.,.,.
O=[N+]([O-])c1cc(/C=N/Nc2nc3ccccc3[nH]2)c(O)cc1O,9.9,-4.1,4.6,29.8*,1.8,50.5*,68.0*,81.1*
NC(N)=Nc1cc2ccccc2c2ccccc12,.,8.6,2.4,27.9*,9.2,.,3.1,32.6*
Cc1cc(Nc2ccccc2)n(-c2ccccc2)n1,3.8,-0.4,.,-1.7,-3.0,11.6,.,.
Cc1ccc(C(=O)C[n+]2ccc3ccccc3c2)cc1,3.6,22.4,-1.0,8.0,13.2,-9.4,.,.
CCn1cc(CN2CCN(Cc3ccccc3)C(CCO)C2)c2ccccc21 (centres undefined),.,.,.,.,-0.3,.,.,.
SMILES,MT stabilizer,BaF3 tox,b-catenin transl,Ba/F3 V617F tox,IEC-6 cytotox,APP 5UTR inh,BaF3 parental 2,JAK2V617F confrm
Cc1ccc(NC(=O)C2CCCN2c2nn3c(=O)cc(C)nc3s2)cc1 (centres undefined),.,.,.,.,0.5,.,.,.
COc1ccc(CCNc2cc(C)[nH]c(=O)c2)cc1OC,.,.,.,.,-8.7,.,.,.
O=C(O)c1ccc(N/N=C/c2ccc(-c3ccc(Cl)cc3Cl)o2)cc1,.,12.6,-0.1,30.5*,10.7,.,45.1*,33.4*
Cc1ccc(C(=O)n2c(N)nc3ccccc32)cc1,5.0,20.9,-0.9,50.7*,8.6,-34.8,6.1,-1.5
O=C(NNC1=C(C(=O)C(F)(F)F)CCC1)c1ccccc1O,2.6,5.7,.,-0.4,0.4,17.0,.,.
C=CCOC(=O)C1=C(C)NC(SCC)=C(C#N)C1c1ccc(Cl)cc1 (centres undefined),1.9,-5.9,-0.9,41.3*,14.2,-10.2,8.5,29.3*
COc1ccc(CCC(=O)NCCS(=O)(=O)N2CCN(c3ccccc3OC)CC2)cc1,.,.,.,.,1.4,.,.,.
O=C1N=C(N2CCOCC2)S/C1=C\c1ccc(OS(=O)(=O)c2ccccc2)cc1,3.1,11.5,0.5,44.4*,1.8,-12.6,-5.1,-3.0
O=C1OC(/C(=C\Nc2cc(Cl)ccc2O)[N+](=O)[O-])c2ccccc21 (centres undefined),3.3,13.1,0.6,45.9*,-2.6,-43.2,4.2,55.9*
COCCn1c(=S)[nH]c2cc(C(=O)N3CCN(c4ccc(F)cc4)CC3)ccc2c1=O,2.1,1.3,1.9,51.0*,-3.2,-2.0,2.9,5.2
Cc1cc(Cl)n2c(nc3cc(F)c(F)cc32)c1C#N,2.1,24.2,-0.2,47.6*,13.1,87.6*,33.1*,93.2*
CCC(C)n1ncn(-c2ccc(N3CCN(c4ccc(O)cc4)CC3)cc2)c1=O (centres undefined),3.7,7.6,2.5,32.8*,3.7,0.3,58.6*,48.3*
CCOC(=O)C(=CNc1cc(C)nn1C(C)(C)C)C(=O)OCC,0.8,9.0,-0.8,-1.8,0.5,.,.,.
Cn1c(SCc2cccc(Br)c2)nnc1-c1ccncc1,.,.,.,.,-3.8,.,.,.
Cc1nn(Cc2ccc(Cl)cc2Cl)c(C)c1NC(=O)CCl,7.3,5.2,.,29.5*,-1.2,-10.3,4.9,64.3*
CC1C(=O)Nc2ccc(S(=O)(=O)NCCc3ccc(Cl)cc3)cc2NC1=O (centres undefined),.,.,.,.,-7.0,.,.,.
CCOc1ccc(C(C(=O)NCC2CCCO2)N(Cc2cccnc2)C(=O)c2snc(C(N)=O)c2N)cc1 (centres undefined),.,.,.,.,-5.4,.,.,.
CCOC(=O)Cc1csc(NC(=O)NC2(C(F)(F)F)Oc3ccc(Cl)cc3O2)n1 (centres undefined),3.1,18.2,.,29.8*,1.1,31.1,1.7,44.4*
O=C(Nc1cccc(NC(=O)c2cccs2)c1)c1ccc([N+](=O)[O-])o1,.,0.4,-0.2,39.5*,64.3*,.,8.2,72.0*
O=C(CSc1cccc2cccnc12)NCc1ccco1,4.0,-2.1,-0.9,-2.8,-7.6,-11.6,.,.
CCn1cc(CN2CCN(Cc3ccc(C)o3)C(CCO)C2)c2ccccc21 (centres undefined),3.4,6.9,0.4,43.7*,4.9,11.4,0.2,4.5
CC(Oc1ccccc1)C(=O)Nc1nnc(S(=O)(=O)N(C)c2ccccc2)s1 (centres undefined),.,.,.,.,3.2,.,.,.

# Source: PubChem BioAssay
